# Assay outcomes (PubChem)
# Only some compounds are listed: those with a hit (about 5.8% of all), similar ones and a draw of the others.
# 14-3-3 Bad PPI = disrupts binding of bovine 14-3-3 zeta to phospho-Bad peptide | P63103 | TR-FRET 14-3-3zeta/Dy647-pBad peptide displacement, 1 h | inhibition, % at 21.7 µM | 220,000 compounds, 0.71% hits | AID 781;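 active = inhibition above about 70%, limit read from the data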;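 note: 0% = full 14-3-3 plus peptide FRET controls and 100% = background without 14-3-3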
# Target sequence (P63103 whole entry, looked up): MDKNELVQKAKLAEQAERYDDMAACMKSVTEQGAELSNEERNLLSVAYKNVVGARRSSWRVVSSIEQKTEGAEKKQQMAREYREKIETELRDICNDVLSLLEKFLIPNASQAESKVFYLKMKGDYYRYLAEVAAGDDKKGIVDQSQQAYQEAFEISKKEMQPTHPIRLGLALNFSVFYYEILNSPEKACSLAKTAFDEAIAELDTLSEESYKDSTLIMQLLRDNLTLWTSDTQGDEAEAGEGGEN
# RBBP9 inh = human RBBP9 hydrolase inhibition; 220,000 compounds, 0.2% hits; recombinant RBBP9, FP-Rh probe fluorescence polarization; O75884; AID 1515; inhibition, % at 7.94 µM;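 active = inhibition above the campaign mean of all tested compounds plus 3 SD, cut at about 14% in these data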;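 note: plate controls were DMSO wells with RBBP9 for no effect and wells lacking RBBP9 protein for full effect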
#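 System: RBBP9 protein / Quantity: 2.5 µM RBBP9 dispensing solution, before mixing / Also added: Serine-hydrolase probe FP-Rh, 375 nM pre-mixing / Dosing: 7.94 µM single dose, 0.794% DMSO / Timing: enzyme-compound preincubation 30 min, then probe labeling 45 min, 25 °C / Signal: FP readout at 525/598 nm / Controls: DMSO-treated enzyme wells and wells lacking RBBP9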
# p47phox inh = p47phox (human) inhibition | P14598 | p47phox/p22phox peptide binding, fluorescence polarization, 2 h | 220,000 compounds, 0.53% hits | inhibition, % at 24.7 µM;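 active = inhibition above about 30%, limit read from the data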;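 note: 0% = p47phox with labelled peptide and 100% = labelled peptide alone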
# KCC2 mod = KCC2 (human) Cl- transport modulation; 190,000 compounds, 2.2% hits; Q9H2X9; B-score of Tl+ flux slope (higher = more flux/activation; lower = inhibition) at 10 µM; AID 1456; KCC2 cells, thallium flux FluoZin-2 fluorescence;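 active = thallium flux slope and its plate-corrected score both differing from the plate sample mean at a set confidence after two filtering rounds, in either direction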;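 note: slope of fluorescence scaled to starting intensity during 10 to 20 s after thallium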
# WT yeast gro inh = growth inhibition of WT yeast, mitochondrial fusion screen | mitochondrial fusion phenotypic screen, WT strain | inhibition, % at 10 µM | 190,000 compounds, 2.1% hits | AID 1362; in the data active = inhibition above about 58%; tested in S. cerevisiae
# ROMK mod = human ROMK K+ channel modulation, primary screen; Tet-inducible ROMK, thallium flux fluorescence; actives lie on both sides; B-score at 10 µM; AID 1918; 130,000 compounds, 2% hits;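 active = signal ratio slope over the read window, or its plate-corrected B-score, at least 3 SD from the plate mean, either direction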;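 note: B-score of the F/F0 ratio slope over 7 to 12 s after thallium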
# Target sequence (P48048 whole entry, looked up): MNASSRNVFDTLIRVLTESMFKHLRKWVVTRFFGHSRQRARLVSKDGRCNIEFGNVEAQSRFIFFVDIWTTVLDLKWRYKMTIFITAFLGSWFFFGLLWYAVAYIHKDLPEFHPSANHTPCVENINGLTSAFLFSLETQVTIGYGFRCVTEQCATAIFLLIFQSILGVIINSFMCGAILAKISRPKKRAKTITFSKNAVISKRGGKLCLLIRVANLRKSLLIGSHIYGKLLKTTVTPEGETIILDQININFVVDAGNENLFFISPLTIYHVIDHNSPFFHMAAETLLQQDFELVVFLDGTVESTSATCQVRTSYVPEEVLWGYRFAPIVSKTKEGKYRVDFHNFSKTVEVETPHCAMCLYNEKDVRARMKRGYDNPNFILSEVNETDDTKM
# * hit, by the source's call; . = not tested or not shown; [ ] = remark or other dose.
SMILES,14-3-3 Bad PPI,RBBP9 inh,p47phox inh,KCC2 mod,WT yeast gro inh,ROMK mod
O=[N+]([O-])/C=C/c1c(OCc2ccccc2)ccc2ccccc12,3,5,-14,.,77*,-0.57
C=CCc1c(C)nc(-c2ccccc2)nc1N/N=C(\C)c1ccc(N)cc1,74*[fluorescence artefact?],0,-1,-0.79,25,-0.89
Cc1ccsc1-c1nc(-c2ccccc2)c(-c2ccccc2)[nH]1,-8,1,-1,.,7,.
Cc1ccc(N=Cc2c(C)[nH]n(-c3nc4ccccc4[nH]3)c2=O)cc1,-1,2,-112,-0.91,84*,.
O=C(CN1CCOCCOCCOCC1)Nc1ccccc1,7,-7,-11,-0.15,-5,0.051
O=C(C1CCN(S(=O)(=O)c2cnc[nH]2)CC1)N(CCc1ccccc1)Cc1ccccc1,-6,-2,-12,-0.003,-9,-0.93
CC1CC1C(=O)OCC(=O)NCc1ccc(Cl)cc1Cl (stereo unspecified),6,0,-6,-0.47,82*,0.052
O=C(NN=C1c2ccccc2-c2ccccc21)c1ccccc1Br,7,-13,-9,14*,3,.
COCCNCC(=O)Nc1ccccc1Sc1ccccc1,29,-1,4,1.3,-8,.
COc1cccc(/C=N/Nc2ncnc3c2[nH]c2ccc(C)cc23)c1OC,88*,5,30,0.27,.,-0.58
Cn1cc(Br)c(C(=O)Nc2nccs2)n1,14,-5,-5,-0.056,-8,0.46
O=C(NC(=S)N1CCN(c2ccc([N+](=O)[O-])cc2)CC1)c1ccc(F)cc1,-14,3,3,25*,-2,0.34
O=C(COC(=O)c1cc([N+](=O)[O-])ccc1NCCO)c1ccc(Cl)cc1,4,-6,-6,-1.5,3,.
CCc1sc(C(=O)Nc2cc(Cl)ccc2N2CCCCC2)cc1C,8,-9,-11,-1.7,3,-0.059
Cc1oc(-c2ccc(-c3ccccc3)cc2)nc1CN1CCN(CC(=O)N(C)C)CC1,-8,-14,-11,-1.4,1,-0.54
C/C(O)=c1/cnc2nc3ccccc3n2c1=O,-7,6,-1,-1.3,-9,-0.012
FC(F)(F)c1ccc(N2CCN(c3cc(-c4ccccc4)nc4ncnn34)CC2)nc1,-17,-4,8,.,64*,-0.02
S=C(NCCc1ccccc1)N1CCc2ccccc2C1,-1,-2,1,-2.1,71*,-1.3
CC(C(=O)N1CCc2ccccc2C1)N1C(=O)c2ccccc2C1=O (stereo unspecified),-10,-5,-1,-0.21,.,.
O=C1NCCN1Cc1cccc(Cl)c1,-8,-6,-10,-0.22,3,.
CC(C)(C)CC(C)(C)NC(=O)Nc1cccc([N+](=O)[O-])c1,-1,-7,-2,-0.21,64*,.
Cc1ccc(C(=O)NNC(=O)c2ccc3ncccc3c2)cc1,4,2,33*,-1.1,5,-1.4
CCN(CC)c1ccc(C(=S)NC2CCCCC2)cc1,-4,-5,-5,-1.4,73*,0.81
Cc1cc(C)c(C(N)=O)c(Nc2cccc3ccccc23)n1,-3,1,-5,0.7,62*,.
COC(=O)CN1C(=S)N(c2ccc(OC)cc2)C(=O)/C1=C/c1ccc(OC)cc1,-8,-9,-10,0.18,7,-0.17
SMILES,14-3-3 Bad PPI,RBBP9 inh,p47phox inh,KCC2 mod,WT yeast gro inh,ROMK mod
C[C@@H]1C=C(C(=O)N2CCN(Cc3ccccc3)CC2)O[C@H](OCc2ccc(CO)cc2)C1,0,-2,.,-1.9,-4,.
COc1ccc(CC(=O)N2CCN(c3ccccn3)CC2)cc1,-6,-6,0,1.2,1,.
O=C(N/N=C/c1ccncc1)c1cc([N+](=O)[O-])cc([N+](=O)[O-])c1O,89*,-1,1,.,-13,.
Cc1ccc(NS(=O)(=O)c2ccc(C)c(NC(=O)COc3ccccc3)c2)c(C)c1,2,-7,-8,-2.2,58*,-1.1
Cc1ccc(S(=O)(=O)NCC2CCC(C(=O)NCc3ccc4c(c3)OCO4)CC2)cc1 (stereo unspecified),8,-1,0,1.6,8,-0.29
COc1ccc(C2CC(c3ccccc3)=NN2C(=O)c2cccs2)cc1 (stereo unspecified),1,1,-23,0.67,78*,.
COc1ccc2sc(N3C(=O)CC(Cc4cccc(C)c4)C3=O)nc2c1 (stereo unspecified),88*,-8,-5,.,13,-1.8
CCOC(=O)c1c(NC(NC(=O)C(C)C)C(Cl)(Cl)Cl)sc2c1CCC2 (stereo unspecified),0,-2,-24,-0.72,66*,-1.4
NNC(=O)c1oc2ccccc2c1-n1cccc1,-4,-3,4,-0.22,-8,-0.0094
CCC(=O)Nc1cccc(NC(=S)NC(=O)c2ccccc2C)c1,-5,-5,-3,-0.0025,-6,-0.38
O=S(=O)(Nc1ccc(-n2cccc2)cc1)c1ccc(Cl)cc1Cl,4,-9,-46,.,88*,.
CCCCCCCCCc1nc2sc3c(c2c(=O)n1NC(=O)c1ccccc1[N+](=O)[O-])CC(C)(C)OC3,19,-14,-5,1.8,71*,0.14
COC(=O)c1c(NC(=O)c2c(-c3ccccc3Cl)noc2C)sc2c1CCC2,-3,-8,-32,0.25,75*,-0.67
Cn1c([N+](=O)[O-])cnc1N1CCN(c2nncs2)C1=O,3,-7,-4,0.84,.,.
O=C(NC(=S)NNC(=O)c1cccs1)c1ccc(Br)o1,8,-5,-9,15*,2,2.8
NNC(=O)c1ccc(COc2cccc3ccccc23)cc1,9,-14,-10,-1.8,73*,.
C(#CCN1CCOCC1)COC(c1ccccc1)c1ccccc1,72*,-8,-9,0.18,12,.
c1ccc(-c2nc(NCCCn3ccnc3)c3oc4ccccc4c3n2)cc1,18,4,-10,0.39,-7,.
Cc1nc(N2CCN(Cc3ccc4c(c3)OCO4)CC2)c2cc(-c3ccccc3)sc2n1,-1,-3,-25,-0.34,70*,0.95
O=C(NC(=S)Nc1ccc(N2CCOCC2)cc1)c1ccccc1,-14,0,-8,.,9,.
NC(=S)N1CCCc2ccccc21,1,-11,-10,.,.,.
COC(=O)N/N=C/c1ccc([N+](=O)[O-])s1,-1,-9,2,0.018,3,-0.93
O=C(NC1C/C(=N/O)c2cc3c(cc21)OCO3)C(F)(F)F (stereo unspecified),-2,-6,-5,-0.017,-12,0.0099
CCSc1sccc1C1C(C#N)=C(N)N(c2cccnc2)C2=C1C(=O)CCC2 (stereo unspecified),90*,-7,-3,0.01,-11,.
COc1cccc(NC(=O)C(NCCC(C)C)c2ccccc2)c1 (stereo unspecified),-13,-7,-30,0.059,9,-0.55
Cc1cc(C)cc(NC(=O)c2ccc(Cn3nc(C)c(Cl)c3C)o2)c1,-7,-15,-8,-1.1,74*,-2.9
